Screening data from PubChem BioAssay.
ABCB1 block: ABCB1 efflux pump inhibitors, primary screen, cell-based, multiplex, flow cytometry, ABCG2 counter-screen. ATP-dependent translocase ABCB1 (Homo sapiens), P08183. CCRF-Adr cells, JC-1 efflux. inhibition, % at 6.6 µM. hit rate 0.067% among 190,000. AID 1326, 2008; in the data active = inhibition above about 40%;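 also: higher value means more JC-1 retained so stronger ABCB1 efflux block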
FLuc inh counter: firefly luciferase enzyme inhibitors, primary screen, artefact control for luciferase-based inhibitor screens, biochemical, luminescence, ATPLite. Luciferin 4-monooxygenase (Photinus pyralis), P08659. 10 min. inhibition, % at 10 µM. hit rate 1.5% among 200,000;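 active = inhibition above about 50% when tested at 10 µM, limit read from the data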
Target sequence (P08659 whole entry, looked up): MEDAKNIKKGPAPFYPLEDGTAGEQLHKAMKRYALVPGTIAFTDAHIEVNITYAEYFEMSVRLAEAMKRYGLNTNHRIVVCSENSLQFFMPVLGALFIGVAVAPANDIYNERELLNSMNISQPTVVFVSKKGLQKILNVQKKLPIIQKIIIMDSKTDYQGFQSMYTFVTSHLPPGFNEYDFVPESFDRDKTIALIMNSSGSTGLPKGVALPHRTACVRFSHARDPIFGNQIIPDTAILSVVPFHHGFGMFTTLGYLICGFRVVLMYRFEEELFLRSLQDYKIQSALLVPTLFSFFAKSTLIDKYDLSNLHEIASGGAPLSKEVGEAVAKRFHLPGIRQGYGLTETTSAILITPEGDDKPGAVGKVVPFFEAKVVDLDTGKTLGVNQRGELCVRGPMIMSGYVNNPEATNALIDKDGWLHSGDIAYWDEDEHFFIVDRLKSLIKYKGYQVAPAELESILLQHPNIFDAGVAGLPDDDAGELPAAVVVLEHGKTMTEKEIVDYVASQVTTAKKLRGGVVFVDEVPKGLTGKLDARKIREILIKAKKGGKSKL
Measles CPE: compounds protecting cells from measles virus cytopathic effect, primary screen, measles RdRp inhibitor project, single point, MLSMR library, absorbance | Measles virus-infected cells, CPE protection | protection (pct of control), % at 4 µM | hit rate 1.5% among 140,000; in the data active = protection mostly above about 24%, no sharp cut-off; inactive = mostly below about 26%
DTT redox prof: compounds producing H2O2 with reducing agent – biochemical, NIH compound library profiling, artefact control for MLSCN library redox annotation, primary screen; DTT-dependent redox cycling H2O2, phenol red/HRP absorbance; 100% = 100 µM peroxide control, 0% = buffer; activation, % at 10 µM; hit rate 0.03% among 200,000;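 active = activation of at least 50% relative to the plate's high and low controls in the primary single-dose screen; inactive = activation below 50%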;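 also: compound incubated with DTT at 0.8 mM final as the reducing agent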
ABCG2 inh: ABCG2 efflux pump inhibitors, primary screen, multiplex with ABCB1, IgMXP3 cells, flow cytometry. JC-1 efflux. inhibition, % at 6.6 µM. hit rate 0.1% among 190,000. AID 1325, 2008;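 active = inhibition above 80%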
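Assay system – ABCG2 IgMXP3 and barcoded ABCB1 CCRF-Adr cell mix · Input – 3 million cells/mL in well · Reagent – JC-1 fluorescent substrate · Compound – single test compound dose, 6.6 µM final · Timing – 10 min exposure at 25 °C with rotation, no wash · Detection – flow cytometry of retained JC-1 fluorescence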
FLuc stim CS: FLuc activators, initial screening, artefact control for FLuc-dependent activation tests, biochemical, ATPlite luminescence; ATPlite luciferase biochemical, 10 min; 0 = ATP-free wells, 1 = DMSO control; activation factor at 10 µM; Luciferin 4-monooxygenase (Photinus pyralis), P08659; 200,000 tested, under 10 active;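 active = luciferase activation factor, scaled between plate controls, of at least 2 with compound at 10 µM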
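System: cell-free luciferase reagent; medium: PBS as buffer for the ATP substrate; doses: test compounds dosed from 2 mM stocks in 100% DMSO; incubation: 10 min, room temperature; measured by: luminescence from luciferase reaction; read-out: luciferase activation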
Numbers stand for hits; – = inactive; · = no result shown. Only some compounds are listed: those with a hit (about 2.7% of all), similar ones and a draw of the others.

SMILES	ABCB1 block	FLuc inh counter	Measles CPE	DTT redox prof	ABCG2 inh	FLuc stim CS
O=C(NNC(=O)c1cc(OCC(F)(F)F)ccc1OCC(F)(F)F)c1cccc(C(F)(F)F)c1	–	–	78	–	–	–
Cc1ccc(NC(=S)N(Cc2ccco2)C2CCN(C(C)C)CC2)cc1	–	–	38.6	–	–	–
COC(=O)c1nn(-c2ccc(-c3ccccc3)cc2)cc1O	–	80	–	–	–	–
NC(=O)CCC(NC(=O)c1ccc(Cl)cc1)C(=O)O (configuration not stated)	–	–	·	–	–	–
CCOc1ccc(C(CCc2ccccc2)NC(=O)c2ccccc2)cc1OCC (configuration not stated)	–	–	–	–	–	–
Cc1cc(-c2ccccc2)n2ncc(-c3ccccc3)c2n1	–	85	–	–	–	–
Cc1ccc(-c2nc3cc(N)ccc3o2)c(C)c1	–	78.3	–	–	–	–
CC(=O)Nc1ccc2c(c1)ncn2-c1ccc(C)cc1	–	53.0	·	–	–	–
O=C(/C=C/c1ccccc1)C1C(=O)c2ccccc2C1=O	–	95.4	–	–	–	–
CCn1cc(C(=O)OCC(=O)Nc2ccc(C(C)C)cc2)c(=O)c2ccc(C)nc21	–	–	·	–	–	–
C/C(=N\NC(=O)c1ccccc1)c1ccc2c(c1)OCO2	–	–	–	–	–	–
Cc1ccc(NC(=O)c2cc(C)n(-c3ccccc3)c2C)cc1	–	95	–	–	–	–
N/C(=N\c1nc2c(c(=O)[nH]1)CCC2)Nc1ccccc1	–	–	48	–	–	–
O=C(CSc1ncc(-c2ccccc2)n1CC1CCCO1)N1CCCCC1 (configuration not stated)	–	–	–	–	–	–
Cc1cccc(-n2c(CNC(=O)c3ccc(S(=O)(=O)N4CCCC4)cc3)n[nH]c2=S)c1	–	–	36	–	–	–
Cc1ccc(C#N)c(SCc2ccccc2[N+](=O)[O-])n1	–	–	–	–	–	–
CCCCCNC(=O)CSC1=N/C(=C\c2ccc(Cl)c(Cl)c2)C(=O)N1CC	–	–	41	–	–	–
CCCn1c(C)cs/c1=N\C(=S)Nc1ccccc1	–	–	43.5	–	–	–
Cc1ccc(-n2c(C)cc(C(=O)NS(=O)(=O)c3ccc(C)cc3)c2C)cc1	–	–	–	–	–	–
c1ccc2c(c1)ccc1ncccc12	–	–	·	–	–	–
CN(C)/C=C/C(=O)c1ccc(Cl)c([N+](=O)[O-])c1	–	–	·	–	–	–
Cc1c(Br)cc(C(=O)NCc2ccco2)c(C)c1C	–	–	102.8	–	–	–
COc1cc(/C(C)=N/NC(=S)NC(C)C)cc(OC)c1OC	–	–	–	–	–	–
COCCn1c(C)cc(C(=O)COC(=O)c2c(C)nn(Cc3ccccc3)c2C)c1C	–	–	–	–	–	–
O=C(Nc1ccccc1C(=O)N/N=C/c1ccco1)c1ccc(F)cc1	–	80	–	–	–	–
SMILES	ABCB1 block	FLuc inh counter	Measles CPE	DTT redox prof	ABCG2 inh	FLuc stim CS
COc1ccc(S(=O)(=O)N2CCC(C(=O)NCc3ccccc3)CC2)cc1OC	–	–	·	–	–	–
Clc1ccc(-c2nc3ccncc3[nH]2)cc1	–	73.1	–	–	–	–
Cc1ccc(/C=C/C(=O)N2CCc3ccccc32)o1	–	75	–	–	–	–
COC(c1ccccc1)c1nnc(CCC(=O)N(C)Cc2cccc(-n3cccn3)c2)o1 (configuration not stated)	–	–	·	–	–	–
COc1ccc(/C=N/NC(=O)c2ccccc2)cc1CN1CCN(c2ccc(F)cc2)CC1	–	–	–	–	–	–
COc1cccc(OCC(O)CN(CCO)Cc2ccccc2)c1 (configuration not stated)	–	–	32.2	–	–	–
CCc1ccc(C2C(C(=O)O)c3ccccc3C(=O)N2C)cc1 (configuration not stated)	–	–	–	–	–	–
Cc1ccc(/C=C2\C(=O)ON=C2c2ccccc2)o1	–	60.1	·	–	–	–
COc1ccccc1N1CCN(C(=O)c2cccc3c(=O)c(C)c(-c4ccccc4)oc23)CC1	–	–	–	–	–	–
